Measurements collected from several papers.
Each line is one published result; the experiments were not run side by side.
Target: Serine/threonine-protein kinase WNK2 (WNK2, Homo sapiens, UniProt Q9Y3S1)

SMILES	read-out	action	technique	tested at	measurement	value
Cc1cc(NC(=O)c2cccc3cc(-c4cccc5[nH]nc(N)c45)ccc23)ccc1F	enzyme activity	inhibitor	–	0.1 µM	activity vs control	98%
COc1cccc(CNC(=O)c2nc3scc(COCc4ccc(C(=O)O)cc4)c3c(=O)[nH]2)c1	cell-free assay	–	competition with immobilised ligand	1 µM	remaining binding	54.2%
CN1CC(Oc2cnc(C#N)cc2-c2ccn3nc(NC(=O)C4CC4)cc3c2)C1	enzyme activity	inhibitor	–	1 µM	inhibition	8%
Cc1ccc(Nc2nccc(N(C)c3ccc4c(C)n(C)nc4c3)n2)cc1S(N)(=O)=O	enzyme activity	inhibitor	–	0.3 µM	inhibition	2%
Cc1sc(C(=O)NC2COC2)cc1-n1cc(NC(=O)Nc2c(F)cccc2Cl)cn1	enzyme activity	inhibitor	–	10 µM	remaining activity	91.1%
O=C1Nc2ccc(Cl)cc2C1=Cc1cc(Cl)c(O)c(Cl)c1	cell-free assay	–	–	0.5 µM	remaining signal	115%
Cc1cnc(NC2CCOCC2)nc1-n1cnc(C(=O)NC(CN)c2cc(F)cc(Cl)c2)c1 (stereo not drawn)	enzyme activity	inhibitor	radiometric	1 µM	remaining activity	85%
CNC(=O)c1cc(Oc2ccc(NC(=O)Nc3ccc(Cl)c(C(F)(F)F)c3)cc2)ccn1	enzyme activity	inhibitor	–	0.3 µM	inhibition	1%
Cc1ccc(NC(=O)c2ccc(C)c(C(F)(F)F)c2)cc1C#Cc1nn(C2CCC(O)CC2)c2ncnc(N)c12 (stereo not drawn)	cell-free assay	–	–	10 µM	remaining signal	105%
CCN(CC)CCNC(=O)c1c(C)[nH]c(/C=C2\C(=O)Nc3ccc(F)cc32)c1C	enzyme activity	inhibitor	–	0.3 µM	inhibition	3%
O=C(O)[C@@H]1[C@@H](Cn2nnc3ccccc3c2=O)CC[C@H]1C(=O)c1ccc(OCCC2CCOCC2)cc1	cell-free assay	–	competition with immobilised ligand	1 µM	remaining binding	82%
CCCOc1ccc(OC)c(F)c1C(=O)c1ccc(C(=O)N[C@@H]2CNC[C@H]2NC(=O)c2ccc3[nH]ncc3c2)cc1	enzyme activity	inhibitor	–	10 µM	remaining activity	92%
Nc1cnc(N2CCc3cc(S(=O)(=O)Nc4c(F)cc(Cl)cc4F)cc(N4CCCC4=O)c32)nc1	cell-free assay	–	competition with immobilised ligand	1 µM	remaining binding	100%
CC(C)(C)c1nc(-c2cccc(NS(=O)(=O)c3c(F)cccc3F)c2F)c(-c2ccnc(N)n2)s1	enzyme activity	inhibitor	radiometric	1 µM	remaining activity	103%
CN([C@@H]1CCc2c(CC(=O)O)c3ccccc3n2C1)S(=O)(=O)c1ccc(F)cc1	cell-free assay	–	competition with immobilised ligand	1 µM	remaining binding	92%
COc1cc(Cl)c(C(=O)N[C@@H](CN[C@H]2CC[C@@H](N)CC2)Cc2ccc(C#N)cc2)cc1-c1ccc(CN[C@H](C)c2ccc(C)cc2)o1	enzyme activity	inhibitor	–	1 µM	remaining activity	101%
CN(CCCC(F)(F)F)c1nccc(-c2cnn3ncccc23)n1	binding	–	–	1 µM	remaining binding	100%
CC(=O)N1CCC(c2ccc(C(=O)NC(=N)N)cc2C(F)(F)F)CC1	cell-free assay	–	competition with immobilised ligand	1 µM	remaining binding	98%
